The values that follow come from ChEMBL document CHEMBL1122026, “Antiestrogenic properties of substituted benz[a]anthracene-3,9-diols” (1982).

The species named for experiment [1] is Rattus norvegicus. Description: Antiestrogenic potency was measured by inhibition of estrus in ovariectomized rats treated with 17-beta-estradiol at a dose of 5 mg. It counts as functional. The procedure, abridged: (§1)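 Ovariectomized rats were given 17β-estradiol together with the test compound. Vaginal smears were taken 32 h later; rats with cornified epithelial cells in the smear were scored as in estrus. The 32 h time point was chosen from smears taken at 0, 8, 24, 32, 48, 56 and 72 h. Read-out: percentage of rats in estrus, and its inhibition.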

Experiment [2] is filed under the species Rattus norvegicus. Put plainly: Affinity constant was measured by inhibition of estrus in ovariectomized rats treated with 17-beta-estradiol at a dose of 5 mg. It counts as functional, organism-based.
Experiment [3] is filed under the species Rattus norvegicus. Description: Antiestrogenic potency was measured by inhibition of estrus in ovariectomized rats treated with 17-beta-estradiol at a dose of 0.5 mg. It counts as functional. The procedure, abridged:
as §1

Experiment [4] is filed under the species Rattus norvegicus. Put plainly: Affinity constant was measured by inhibition of estrus in ovariectomized rats treated with 17-beta-estradiol. It counts as functional, organism-based.

For orientation: Inhibition means how much of the control response was suppressed. Read a low Inhibition as little suppression. As for `CC(=O)Oc1ccc2c(ccc3c(C)c4cc(OC(C)=O)ccc4c(C)c32)c1`, the Inhibition in the experiment listed under Rattus norvegicus [1] is reported as 67%.

In the experiment listed under Rattus norvegicus [2], `Oc1ccc2cc3c(ccc4cc(O)ccc43)cc2c1` registered a Ka of 3e+07 M⁻¹. Besides, the Inhibition in the experiment listed under Rattus norvegicus [1] was found to be 12%.

In the experiment filed under Rattus norvegicus [2], `Cc1c2ccc(O)cc2cc2ccc3cc(O)ccc3c12` registered a Ka of 4.3e+07 M⁻¹. Moreover, the Inhibition in the experiment listed under Rattus norvegicus [1] amounted to 44%.

`COc1ccc2c(c1)CCC(c1ccccc1)=C2c1ccc(OCCN2CCCC2)cc1` [NAFOXIDINE] showed an Inhibition in the experiment filed under Rattus norvegicus [3] of 44%.

With `Cc1c2cc(O)ccc2c(C)c2c1ccc1cc(O)ccc12`, in the experiment listed under Rattus norvegicus [2], the Ka amounted to 1.7e+08 M⁻¹. Moreover, the Inhibition in the experiment filed under Rattus norvegicus [3] came to 44%; in the experiment listed under Rattus norvegicus [1], 74%.

Consider `Cc1c2cc(O)ccc2cc2c1ccc1cc(O)ccc12`, for which the Ka in the experiment listed under Rattus norvegicus [2] worked out at 1.8e+09 M⁻¹. This compound also returned an Inhibition in the experiment listed under Rattus norvegicus [1] of 22%.

In the experiment listed under Rattus norvegicus [4], `C[C@]12CC[C@@H]3c4ccc(O)cc4CC[C@H]3[C@@H]1C[C@@H](O)[C@@H]2O` had a Ka of 7e+09 M⁻¹.
